Compound activity (PubChem BioAssay)
The entries come from a sample that favours hits as a whole.
T cruzi repl: T. cruzi replication inhibition; T. cruzi beta-gal in NIH3T3, luminescence, 90 h; AID 1885; inhibition, % (concentration not given with the values); 300,000 tested, 1.4% active;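 active = mean inhibition across valid replicates above about 55%, limit read from the data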;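 note: signal also drops with host cell toxicity which is not excluded here; 0% = plate median of DMSO wells and 100% = zero luminescence signal; higher percent means less beta-gal luminescence so fewer parasites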
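System – NIH/3T3 host cells with β-galactosidase reporter T. cruzi · Doses – single 50 nL compound addition per well in DMSO · Reagent – 5000 T. cruzi trypomastigotes/well · Medium – Low-serum DMEM with 2% FBS · Timing – ≥90 h infection period, 3 h prior cell attachment · Evaluation – parasite load inhibition, % · Technique – GalScreen luminescence, 60 min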
UPR XBP1 act: adaptive UPR (XBP1) activation | CHO-XBP1 luciferase reporter, IRE1-XBP1 UPR activation, luminescence; percent of tunicamycin response, DMSO as zero | activation, % at 20 µM | 330,000 tested, 0.33% active;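 active = versus positive control, 20 µM dose yields 30% or more activation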;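 note: 100% = tunicamycin at 10 µg/mL and 0% = DMSO only wells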
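Material: IRE1-XBP1 luciferase reporter CHO line / Quantity: one thousand reporter cells per well / Buffer or medium: F12 with 10% serum / Compound: 20 µM single concentration, DMSO 1% / Times: 6 h treatment, 37 °C / Detection: Steady-Glo luciferase glow luminescence, 10 min after reagent addition / Benchmarks: tunicamycin high, DMSO low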
CHOP inh: blocks CHOP induction under ER stress | CHO-K1 CHOP-promoter luciferase, tunicamycin-induced, 15-18 h | inhibition, % at 10 µM | 220,000 tested, 3.8% active | AID 2732;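 active = compounds that reduced the stress-induced luciferase reporter signal by more than about 70% of percent inhibition, limit read from the data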;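 note: 0% = tunicamycin plus vehicle and 100% = wells without tunicamycin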
Dynein transport: dynein cargo transport inhibition. 3617.4 mouse cells, GR-EGFP nuclear translocation imaging; test concentration mostly 20 µM; stimulated with dexamethasone, 1 µM; hits give low values. z-score, hits read low. 220,000 tested, 0.47% active;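 active = plate z-score of nuclear minus cytoplasmic receptor signal below a set negative limit, without overly bright fluorescence or cell loss, cut at about -3.5 in these data, passing the limit was not always enough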;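 note: z-score of nuclear minus cytoplasmic ring GR-EGFP intensity difference per well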
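Medium: Induction medium lacking tetracycline, stripped serum | Probe or stimulus: 1.0 µM final dexamethasone stimulus | Schedule: 48 h induction, then 1 h compound, then 30 min agonist, 37 °C | Signal: Automated 10x imaging of fixed Hoechst-stained cells | Evaluation: Per-cell GR-EGFP intensity, nucleus versus surrounding cytoplasmic ring, well-averaged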
UPR CHOP act: activators of apoptotic arm of unfolded protein response (CHOP). CHO-CHOP luciferase reporter, UPR activation, luminescence; percent of tunicamycin response over DMSO baseline. 330,000 tested, 0.34% active. activation, % at 10 µM. AID 449763;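 active = at 10 µM dose, activation of 40% or more, normalized to positive control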;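 note: 100% = tunicamycin at 10 µg/mL and 0% = DMSO alone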
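Evaluation: % reporter activation, DMSO baseline versus tunicamycin full activation; System: CHO-CHOP luciferase reporter cell line; Input: 500 cells/well; Incubation: 6 h compound treatment, 37 °C; Measured by: Steady-Glo luciferase luminescence; Dosing: one dose, 10 µM in 0.5% DMSO; Buffer or medium: F12 medium, 10% FBS; Benchmarks: positive tunicamycin 10 µg/mL, negative DMSO alone.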
Lmaj promast: inhibitors of Leishmania major promastigote growth | Leishmania major promastigotes, resazurin fluorescence viability | inhibition, % at 10 µM | 200,000 tested, 9% active | AID 1063; in the data active = inhibition above about 50%;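 note: promastigotes grown with compound for 44 hours at 28 °C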
An asterisk follows results filed as active; · = no result given.

SMILES	T cruzi repl	UPR XBP1 act	CHOP inh	Dynein transport	UPR CHOP act	Lmaj promast
COc1ccccc1NC(=O)c1ccc(NC(=O)c2ccco2)cc1	6.0	2.1	·	·	0.4	·
COc1cc(/C=N/NC(=O)c2ccc(COc3cc(C)ccc3C(C)C)cc2)cc(OC)c1O	21.0	-2.7	3.1	0.664	-0.9	37.0
Cc1cc(-n2c(C)cc(C(=O)CN3C(=O)NC4(CCCCC4C)C3=O)c2C)no1 (configuration not stated)	6.3	-1.9	5.1	-0.273	-2.8	79.2*
N#CC1(NC(=O)COc2cccnc2[N+](=O)[O-])CCCCC1	·	2.2	·	·	0.3	·
COCCOC(=O)C1=C(C)NC2=C(C(=O)CC(C)(C)C2)C1c1cccnc1 (configuration not stated)	-0.1	-1.4	23.3	0.108	-0.2	63.7*
CCCN1CCC(NC(=O)C2CC=CCC2C(=O)O)CC1 (configuration not stated)	-5.0	-6.0	·	·	0.1	·
CC(C)CCn1c(Oc2ccc(Cl)cc2)nc2c1c(=O)n(C)c(=O)n2C	36.7	-3.2	76.5*	-1.04	4.8	10.4
O=C1C2C3C=CC(C4CC34)C2C(=O)N1/N=C/c1ccc([N+](=O)[O-])o1 (configuration not stated)	19.8	2.6	-81.5	-0.988	8.9	99.2*
COc1ccccc1CC(=O)Nc1ccc2nc(C)sc2c1	-6.7	1.5	-12.7	2.79	5.2	61.2*
CC1(C)CC(=O)C2=C(C1)Nc1cc3c(cc1C2c1ccc(F)cc1)OCO3 (configuration not stated)	29.8	0.1	24.9	-0.47	2.0	100.1*
CC(=O)N1CCN(C2c3cccc4cccc(c34)C2NS(=O)(=O)c2ccccc2)CC1 (configuration not stated)	9.2	-4.3	-0.9	1.25	0.0	0.7
O=C1/C(=C/c2cccc(F)c2)Oc2cc(O)ccc21	11.2	-4.0	·	·	1.7	·
O=C(OCCN1C(=O)c2cccc3c(N4CCOCC4)ccc(c23)C1=O)c1ccccc1Cl	12.7	·	55.3	0.965	·	86.2*
COc1ccc(NC(=S)N2CCC(NC(=O)C3CCCCC3)CC2)cc1	-20.6	-1.0	·	·	0.5	·
O=C(N/N=C/c1cc([N+](=O)[O-])ccc1O)c1c[nH]c2ccccc12	4.3	-0.8	80.7*	-0.241	-1.2	·
CC(C)C(NC(=O)c1ccc(Cl)c([N+](=O)[O-])c1)C(=O)NCc1ccccn1 (configuration not stated)	·	-1.4	·	·	0.6	·
CC(C)(C)NC(=O)C(c1ccco1)N(C(=O)Cn1nnc(-c2ccc(F)cc2)n1)c1ccccc1F (configuration not stated)	31.5	-2.0	83.6*	-0.517	1.2	35.1
Nc1c(C(=O)NCCN2CCOCC2)c2nc3ccccc3nc2n1-c1ccccc1	-9.6	-1.2	18.8	1.19	-1.5	13.1
Nc1nc(CN2CCN(c3cccc(Cl)c3)CC2)nc(N2CCCc3ccccc32)n1	-17.4	-0.7	88.0*	-0.00891	-0.4	-4.3
NC(=O)/C=C\C(=O)Nc1cccc(C(F)(F)F)c1	30.5	-1.6	-22.8	-1.62	1.2	95.8*
CCOC(=O)c1c(C)[nH]c(C)c1C(=O)COC(=O)/C=C/c1cccc(C(F)(F)F)c1	1.5	·	58.5	1.15	·	59.4*
Cc1ccc(S(=O)(=O)NC2(C(F)(F)F)C(=O)Nc3c2c(=O)[nH]c(=O)n3-c2ccccc2)cc1 (configuration not stated)	-12.3	2.5	-3.1	3.35	0.0	72.4*
O=C(NCCc1ccccc1Cl)C1CC(=O)N(C2CCCCC2)C1 (configuration not stated)	-1.4	3.5	·	·	-1.3	·
CCOc1ccccc1/C=C/c1onc(C)c1S(=O)(=O)N1CCC(C(=O)N2CCCCCC2)CC1	28.4	-1.0	·	·	1.6	·
CCN(CC)CCNC(=S)NC(=O)c1cn(-c2ccccc2)nc1-c1ccc(OC)cc1	17.4	2.5	-4.1	-0.0313	2.4	90.7*
COc1ccc(S(=O)(=O)N2CCC(C)CC2)cc1OC	-13.6	-3.2	·	·	0.6	·
COc1cc(CNCCN2CCOCC2)ccc1OCC(=O)NC(C)(C)C	27.1	-0.6	8.8	0.637	0.1	-1.7
